Results on 27 molecules are retold here after ChEMBL document CHEMBL1123497, “Structure-activity studies of 4,6-disubstituted 2-(morpholinocarbonyl)furo[3,2-b]indole derivatives with analgesic and antiinflammatory activities” (1986).

The structures appear in SMILES notation. Some results are limits rather than exact numbers.

Holding throughout (type): functional
For assay [1], the species on record is Mus musculus. Nature of the assay: Analgesic activity by acetic acid writhing assay in mice. Further details: concentration or dose not given beside the values. A digest of the protocol:
(§1)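 Mice received drug orally 30 min before an ip injection of 0.7% acetic acid (10 mL/kg). Writhes were counted 10–20 min after injection, and % inhibition was taken against a control group. ED50 and 95% confidence limits came from the Litchfield–Wilcoxon method.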

The species named for assay [2] is Mus musculus. Nature of the assay: Inhibition of acetic acid induced writhing in mice. The method in brief: as §1
(An intraperitoneal irritant provokes the stretching counted in writhing tests.)

Assay [3] concerns Rattus norvegicus. Nature of the assay: Antiinflammatory activity by Carrageenan edema assay in rats. Further details: concentration or dose not given beside the values; unit not given here. A digest of the protocol:
(§2)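 Groups of six male Wistar rats (130–170 g) were dosed orally 60 min before a subplantar injection of 0.5% λ-carrageenin suspension (0.1 mL/rat) into the left hind paw. Foot volume was measured every 60 min for 360 min, and % swelling was compared with controls. ED50 and 95% confidence limits came from Litchfield–Wilcoxon. Screening used % edema inhibition at 100 mg/kg po.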
On the technique in general: The carrageenan paw model is a standard test of acute inflammation.

Assay [4] is filed under the species Rattus norvegicus. Nature of the assay: Compound was evaluated for analgesic activity in Randall-Selitto test in inflamed foot rats. The method in brief:
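Groups of six male Wistar rats (90–110 g) received 20% yeast suspension (0.1 mL/rat) subplantar into the right hind paw, then oral drug 120 min later. Pain threshold was read every 60 min for 240 min. A rise of more than 50% over the control group counted as positive. ED50 and 95% confidence limits came from Litchfield–Wilcoxon.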

The species entered for assay [5] is Rattus norvegicus. The assay can be described thus: Compound was evaluated for antipyretic activity in rats by yeast induced fever test. The method in brief: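 Groups of six male Wistar rats (190–210 g) received 7.5% yeast suspension sc (10 mL/kg). Rats whose temperature rose by more than 1 °C were dosed orally 180 min later. Body temperature was recorded automatically every 60 min for 360 min, and % inhibition was compared with controls. ED50 and 95% confidence limits came from Litchfield–Wilcoxon.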

Assay [6] has as its system Rattus norvegicus. Nature of the assay: Compound was evaluated for antiinflammatory activity in rats by carrageenan edema test. The method in brief:
as §2

For assay [7], the species on record is Mus musculus. The assay can be described thus: Compound was evaluated for analgesic activity in Pressure test in mice. A digest of the protocol: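 Groups of 10 male ddY mice (19–24 g) were dosed orally, and pain threshold to pressure was measured every 30 min for 120 min. A postdrug threshold raised more than 50% over the predrug value counted as positive. ED50 and 95% confidence limits came from Litchfield–Wilcoxon.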

Assay [8] is filed under the species Rattus norvegicus. Nature of the assay: Compound was evaluated for analgesic activity in Adjuvant-induced arthritic pain test in rats. A digest of the protocol:
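Groups of six male SD rats (160–200 g) received 0.5% Mycobacterium butyricum suspension (0.1 mL/rat) intradermally into the distal tail. After 15–18 days, rats that vocalized on gentle flexion were dosed orally, and the pain response was checked every 60 min for 300 min. Absence of response counted as positive. ED50 and 95% confidence limits came from Litchfield–Wilcoxon.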

The species named for assay [9] is Rattus norvegicus. Nature of the assay: Compound was evaluated for analgesic activity in Randall-Selitto test in normal foot rats.
The species entered for assay [10] is Mus musculus. The assay can be described thus: Compound was evaluated for analgesic activity in Acetic acid writhing assay in mice. A digest of the protocol:
as §1

Assay [11] deals with Rattus norvegicus. Nature of the assay: Compound was evaluated for antiinflammatory activity by Carrageenan edema assay in rats. A digest of the protocol: as §2

The ED50 is the dose that gives a 50% effect, or the effect in half of the subjects. For `CCCCCCCn1c2cc(C(F)(F)F)ccc2c2oc(C(=O)N3CCOCC3)cc21`, the Inhibition in the assay filed under Mus musculus [1] stood at 3%; in the assay with Rattus norvegicus [3], 3. Also, the median effective dose (ED50) in the assay listed under Mus musculus [2] was determined as 17.8 mg/kg.

`CCCCOC(=O)n1c2cc(C(F)(F)F)ccc2c2oc(C(=O)N3CCOCC3)cc21`: the Inhibition worked out at 3% in the assay listed under Mus musculus [1] and 3 in the assay with Rattus norvegicus [3]. In addition, in the assay listed under Mus musculus [2], the 50% effect level (ED50) was put at a dose of 21.4 mg/kg.

Turning to `CC(C)CCCn1c2cc(C(F)(F)F)ccc2c2oc(C(=O)N3CCOCC3)cc21`, the Inhibition in the assay filed under Mus musculus [1] was determined as 3%; with Rattus norvegicus [3] it was 3. Moreover, in the assay listed under Mus musculus [2], the ED50 amounted to 6 mg/kg.

As for `Cc1ccc2c3oc(C(=O)N4CCOCC4)cc3n(C(=O)OC(C)C)c2c1`, the figures for the Inhibition in the assay filed under Mus musculus [1] and in the assay with Rattus norvegicus [3] were 3% and 3, respectively. This molecule also returned an ED50 in the assay filed under Mus musculus [2] of 26 mg/kg.

For the molecule `O=C(Cn1c(=O)sc2ccc(Cl)cc21)N1CCN(CCO)CC1` [TIARAMIDE], the ED50 in the assay filed under Rattus norvegicus [4] is 94.6 mg/kg; in the assay listed under Rattus norvegicus [5], 171 mg/kg; in the assay on Rattus norvegicus [6], 119 mg/kg; in the assay filed under Mus musculus [2] it was 74 mg/kg; in the assay filed under Mus musculus [7], 116 mg/kg; in the assay filed under Rattus norvegicus [8] it was 176 mg/kg. Further, the 50% effective dose (ED50) in the assay filed under Rattus norvegicus [9] was above 160 mg/kg.

For the molecule `CCCCC(CC)C(=O)n1c2cc(C(F)(F)F)ccc2c2oc(C(=O)N3CCOCC3)cc21` (stereo not drawn), the ED50 came out at 1.7 mg/kg in the assay listed under Rattus norvegicus [4]; 0.059 mg/kg in the assay listed under Rattus norvegicus [5]; 5.4 mg/kg in the assay on Rattus norvegicus [6]; 0.7 mg/kg in the assay filed under Mus musculus [2]; 0.7 mg/kg in the assay filed under Mus musculus [10]; 7 mg/kg in the assay filed under Mus musculus [7]. Further, the 50% effective dose (ED50) is 1.7 mg/kg in the assay filed under Rattus norvegicus [8] and 5.9 mg/kg in the assay filed under Rattus norvegicus [9]. For the same molecule, the Inhibition is 3% in the assay listed under Mus musculus [1] and 3 with Rattus norvegicus [3].

With `CCCCn1c2cc(C(F)(F)F)ccc2c2oc(C(=O)N3CCOCC3)cc21`, the Inhibition is 3% in the assay filed under Mus musculus [1] and 3 with Rattus norvegicus [3]. For the same molecule, the median effective dose (ED50) in the assay filed under Mus musculus [2] was 29.5 mg/kg.

For the molecule `CC(C)=CCn1c2cc(C(F)(F)F)ccc2c2oc(C(=O)N3CCOCC3)cc21`, the Inhibition in the assay filed under Mus musculus [1] came out at 3%; in the assay on Rattus norvegicus [3], 3. This molecule also had an ED50 in the assay filed under Mus musculus [2] of 10.1 mg/kg.

As for `COC(=O)n1c2ccccc2c2oc(C(=O)N3CCOCC3)cc21`, the Inhibition in the assay listed under Mus musculus [1] came out at 1%; in the assay with Rattus norvegicus [11], 2%.

As to `CC(C)OC(=O)n1c2cc(Cl)ccc2c2oc(C(=O)N3CCOCC3)cc21`, the Inhibition in the assay listed under Mus musculus [1] was found to be 3%; with Rattus norvegicus [3], 3. In addition, in the assay listed under Mus musculus [2], it took a dose of 21.4 mg/kg to reach the 50% effect level (ED50).

With `CC(C)CC(=O)n1c2cc(C(F)(F)F)ccc2c2oc(C(=O)N3CCOCC3)cc21`, the Inhibition in the assay filed under Mus musculus [1] worked out at 3%; with Rattus norvegicus [3], 3. The same molecule showed an ED50 in the assay filed under Mus musculus [2] of 6 mg/kg.

As for `CCCCCCn1c2cc(C(F)(F)F)ccc2c2oc(C(=O)N3CCOCC3)cc21`, the Inhibition is given as 3% in the assay listed under Mus musculus [1] and 3 in the assay on Rattus norvegicus [3]. This molecule also returned an ED50 in the assay filed under Mus musculus [2] of 7.7 mg/kg.

Turning to `CC(C)C(=O)n1c2cc(C(F)(F)F)ccc2c2oc(C(=O)N3CCOCC3)cc21`, the figures for the Inhibition in the assay filed under Mus musculus [1] and with Rattus norvegicus [3] were 3% and 3, respectively. In the assay filed under Mus musculus [2], this molecule returned an ED50 of 7.3 mg/kg.

Take `Cc1ccc2c3oc(C(=O)N4CCOCC4)cc3n(C(=O)OCC(C)C)c2c1`: the Inhibition in the assay filed under Mus musculus [1] is 2%; in the assay with Rattus norvegicus [3] it was 2.

`COC(=O)n1c2cc(F)ccc2c2oc(C(=O)N3CCOCC3)cc21`: the figures for the Inhibition in the assay filed under Mus musculus [1] and in the assay on Rattus norvegicus [3] were 1% and 1, respectively.

In the case of `CCCOC(=O)n1c2cc(C(F)(F)F)ccc2c2oc(C(=O)N3CCOCC3)cc21`, the results for the Inhibition in the assay listed under Mus musculus [1] and with Rattus norvegicus [3] were 3% and 3, respectively. The molecule also gave an ED50 in the assay filed under Mus musculus [2] of 34.6 mg/kg.

With `CC(C)CCn1c2cc(C(F)(F)F)ccc2c2oc(C(=O)N3CCOCC3)cc21`, the Inhibition was determined as 3% in the assay listed under Mus musculus [1] and 3 with Rattus norvegicus [3]. In the assay listed under Mus musculus [2], it took a dose of 5.1 mg/kg to reach the 50% effect level (ED50).

With `CCCCC(=O)n1c2cc(C(F)(F)F)ccc2c2oc(C(=O)N3CCOCC3)cc21`, the figures for the Inhibition in the assay listed under Mus musculus [1] and with Rattus norvegicus [3] were 3% and 3, respectively. This molecule also came in with an ED50 in the assay listed under Mus musculus [2] of 34.5 mg/kg.

Take `CCCOC(=O)n1c2cc(Cl)ccc2c2oc(C(=O)N3CCOCC3)cc21`: the Inhibition in the assay listed under Mus musculus [1] turned out to be 2%; in the assay on Rattus norvegicus [3], 2.

For `CCCCCn1c2cc(C(F)(F)F)ccc2c2oc(C(=O)N3CCOCC3)cc21`, the Inhibition in the assay listed under Mus musculus [1] turned out to be 3%; in the assay with Rattus norvegicus [3], 3. Further, in the assay filed under Mus musculus [2], the ED50 turned out to be 10.9 mg/kg.

Take `CCCCOC(=O)n1c2cc(F)ccc2c2oc(C(=O)N3CCOCC3)cc21`: the Inhibition is recorded as 2% in the assay filed under Mus musculus [1] and 1 in the assay with Rattus norvegicus [3].

Regarding `CCOC(=O)n1c2cc(C(F)(F)F)ccc2c2oc(C(=O)N3CCOCC3)cc21`, the figures for the Inhibition in the assay listed under Mus musculus [1] and in the assay on Rattus norvegicus [3] were 3% and 3, respectively. The 50% effective dose (ED50) in the assay filed under Mus musculus [2] stood at 35.6 mg/kg.

`COC(=O)n1c2cc(OC)ccc2c2oc(C(=O)N3CCOCC3)cc21`: the Inhibition was determined as 1% in the assay filed under Mus musculus [1] and 1 with Rattus norvegicus [3].

As for `CCCOC(=O)n1c2cc(F)ccc2c2oc(C(=O)N3CCOCC3)cc21`, the Inhibition in the assay listed under Mus musculus [1] was 2%; with Rattus norvegicus [3] it was 1.

Regarding `CCOC(=O)n1c2cc(O)ccc2c2oc(C(=O)N3CCOCC3)cc21`, the values for the Inhibition in the assay filed under Mus musculus [1] and in the assay on Rattus norvegicus [3] were 2% and 1, respectively.

Consider `CC(C)OC(=O)n1c2cc(C(F)(F)F)ccc2c2oc(C(=O)N3CCOCC3)cc21`, for which the Inhibition in the assay filed under Mus musculus [1] was found to be 3%; in the assay with Rattus norvegicus [3] it was 3. In addition, the 50% effect level in the assay listed under Mus musculus [2] (ED50) was put at a dose of 4.7 mg/kg.

With `CC(C)COC(=O)n1c2ccccc2c2oc(C(=O)N3CCOCC3)cc21`, the results for the Inhibition in the assay listed under Mus musculus [1] and in the assay on Rattus norvegicus [3] were 1% and 1, respectively.
